Results on two compounds are retold here after ChEMBL document CHEMBL5380787, “Optimized M24B Aminopeptidase Inhibitors for CARD8 Inflammasome Activation” (J Med Chem, 2023).

Calls of active or inactive are those of the source. No cut-off for these calls is given here.

For experiment [1], the system named is THP-1. Put plainly: Induction of pyroptosis in CARD8 knockout human THP-1 cells assessed as GSDMD cleavage at 20 uM incubated for 24 hrs by immunoblot analysis. The class given is functional, cell-based. Summed up: (§1)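 Cells (MV4;11, OCI-AML2 or THP-1; WT or the knockout named) plated at 5 × 10^5 cells/well and exposed to 20 μM compound for 24 h. LDH in the supernatant was measured relative to a Triton X-100 lysis control. For immunoblots, cells were washed in PBS, sonicated, protein-normalized, run on SDS-PAGE and probed for GSDMD cleavage. n = 3.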
For orientation: In western blotting, separated proteins are transferred to a membrane and probed.

Experiment [2] concerns THP-1. Put plainly: Induction of pyroptosis in human THP-1 cells assessed as GSDMD cleavage at 20 uM incubated for 24 hrs by immunoblot analysis. Format: functional, cell-based. Summed up: as §1
Experiment [3] concerns OCI-AML2. The experiment is described as follows: Cytotoxicity against human OCI-AML2 cells assessed as reduction in cell viability at 1 uM incubated for 24 hrs by celltiter-glo assay relative to control. Format: functional. The method in brief: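 Single-dose viability screen. MV4;11 or OCI-AML2 cells at 2000 cells/well were exposed to 1 μM compound for 24 h. Viability was read by CellTiter-Glo luminescence and expressed as percent inhibition. Values are means of three biological replicates.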

Experiment [4] relates to MV4-11. Put plainly: Cytotoxicity against human MV4-11 cells assessed as reduction in cell viability incubated for 24 hrs by celltiter-glo assay. The class given is functional, cell-based. As to conditions: MV4-11, 24 h. Summed up: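 MV4;11 cells (WT or CASP1−/−), grown in RPMI 1640 with 10% FBS at 37 °C, 5% CO2, plated 2000 cells/well, dosed by pintool across 100 μM to 15.2 nM in three-fold steps for 24 h. Viability by CellTiter-Glo luminescence after 2 min shaking and 10 min at 25 °C. IC50 as mean ± SEM of three biological replicates.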
Background: In ATP-based viability assays light output follows the ATP content of the culture.

In experiment [5] the test system is BMDM. The experiment is described as follows: Induction of pyroptosis in C57BL/6J mouse BMDM cells expressing NLRP1A and NLRP1B allele 2 assessed as LDH release at 20 uM incubated for 24 hrs. The class given is functional, cell-based. Summed up:
(§2)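 Bone marrow cells from femurs and tibias of 7–12-week-old C57BL/6J mice were RBC-lysed and differentiated for 6 days at 37 °C in DMEM with 10% FBS and 15–20% L-cell medium, then replated. Cells were exposed to 20 μM compound for 24 h. Read-outs were LDH release against a lysis control and GSDMD immunoblot.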
(Release of lactate dehydrogenase indicates damage to the cell membrane.)

In experiment [6] the target is T1, Xaa-Pro dipeptidase (Homo sapiens) (UniProt P12955).
T1 sequence (whole entry): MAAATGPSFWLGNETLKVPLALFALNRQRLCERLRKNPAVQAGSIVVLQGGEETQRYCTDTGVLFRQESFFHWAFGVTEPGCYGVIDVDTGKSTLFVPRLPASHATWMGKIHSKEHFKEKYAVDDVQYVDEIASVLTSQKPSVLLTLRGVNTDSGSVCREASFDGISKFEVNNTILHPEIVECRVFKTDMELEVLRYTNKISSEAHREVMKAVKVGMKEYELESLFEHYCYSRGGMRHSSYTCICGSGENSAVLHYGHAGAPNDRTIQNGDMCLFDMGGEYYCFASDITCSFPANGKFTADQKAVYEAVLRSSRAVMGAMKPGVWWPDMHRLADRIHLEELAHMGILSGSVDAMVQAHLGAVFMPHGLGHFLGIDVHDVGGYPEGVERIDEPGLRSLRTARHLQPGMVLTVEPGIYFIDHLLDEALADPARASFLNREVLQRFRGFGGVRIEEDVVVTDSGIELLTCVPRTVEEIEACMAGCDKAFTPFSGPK
Put plainly: Inhibition of recombinant human PEPD using Ala-Pro as substrate assessed as alanine release by measuring increase in fluorescense signal at 1 uM by fluorescence based analysis relative to control. Summed up: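 Recombinant human PEPD at 50 nM was incubated with Ala-Pro at 40 μM final and compound. Released alanine was detected by coupled alanine transaminase/pyruvate oxidase conversion to H2O2 and resorufin fluorescence (Ex/Em 535/587 nm) at 25 °C.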

Experiment [7] relates to OCI-AML2. Put plainly: Induction of pyroptosis in CARD8 knockout human OCI-AML2 cells assessed as GSDMD cleavage at 20 uM incubated for 24 hrs by immunoblot analysis. The class given is functional, cell-based. Summed up: as §1
Experiment [8] concerns RAW264.7. Put plainly: Induction of pyroptosis in mouse RAW264.7 cells expressing NLRP1B allele 1 assessed as GSDMD clevage at 20 uM incubated for 24 hrs by immunoblot analysis. Format: functional, cell-based. The method in brief:
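RAW264.7 cells, grown in DMEM with 10% FBS, plated at 5 × 10^5 cells/well and exposed to 20 μM compound for 24 h. Supernatant LDH was measured relative to a Triton X-100 lysis control; lysates were immunoblotted for GSDMD cleavage. n = 3.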

Experiment [9] relates to MV4-11. The experiment is described as follows: Induction of cell death in human MV4-11 cells assessed as increase in PI uptake at 6.25 uM incubated for 6 hrs by PI staining based fluorescence analysis. The class given is functional. Summed up: (§3)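 PI flux assay. 2 × 10^4 MV4;11 (WT, CARD8−/− or CASP1−/−) or OCI-AML2 cells in RPMI were given compound at 6.25 μM plus PI at 10 μM final. Fluorescence (Ex/Em 535/617 nm) was read every 5 min at 37 °C for 6 h, baseline-corrected to DMSO and normalized to the maximum response. n = 3.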

Experiment [10] relates to THP-1. Put plainly: Induction of pyroptosis in CARD8 knockout human THP-1 cells harboring dox-inducible […] E274R mutant assessed as GSDMD cleavage at 20 uM pretreated with doxycycline for 16 hrs followed by compound addition and measured after 6 hrs by immunoblot analysis. Format: functional, cell-based. Summed up:
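CARD8−/− THP-1 cells carrying a doxycycline-inducible CARD8 E274R mutant were exposed or not to DOX at 100 ng/mL for 16 h. Compound was then added at 20 μM for 6 h, followed by LDH release and immunoblot analysis.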

Experiment [11] deals with OCI-AML2. Put plainly: Induction of pyroptosis in CARD8 knockout human OCI-AML2 cells assessed as LDH release at 20 uM incubated for 24 hrs. The class given is functional, cell-based. The method in brief: as §1
The subject of experiment [12] is BMDM. The experiment is described as follows: Induction of pyroptosis in C57BL/6J mouse BMDM cells expressing NLRP1A and NLRP1B allele 2 assessed as GSDMD clevage at 20 uM incubated for 24 hrs by immunoblot analysis. The class given is functional, cell-based. Summed up:
as §2

Experiment [13] has as its system THP-1. The experiment is described as follows: Induction of pyroptosis in PEPD knockout human THP-1 cells assessed as LDH release at 20 uM incubated for 24 hrs. The class given is functional, cell-based. The method in brief: as §1
The test system of experiment [14] is HEK-293T. Put plainly: Induction of pyroptosis in human HEK293T cells expressing CASP1 and GSDMD cotransfected with dTAG-CARD8ZUC and CARD8 FIIND S297A assessed as destabilization of DPP9-CARD8 ternary complex by measuring LDH release at 20 uM incubated for 6 hrs in presence of dTAG13. Format: functional, cell-based.
For experiment [15], the system named is OCI-AML2. The experiment is described as follows: Induction of pyroptosis in human OCI-AML2 cells assessed as LDH release at 20 uM incubated for 24 hrs. Format: functional, cell-based. The method in brief: as §1
The test system of experiment [16] is MV4-11. Put plainly: Induction of cell death in CASP1 knockout human MV4-11 cells assessed as increase in PI uptake at 6.25 uM incubated for 6 hrs by PI staining based fluorescence analysis. Format: functional. The method in brief:
as §3

The test system of experiment [17] is OCI-AML2. Put plainly: Induction of pyroptosis in human OCI-AML2 cells assessed as GSDMD cleavage at 20 uM incubated for 24 hrs by immunoblot analysis. The class given is functional, cell-based. The method in brief: as §1

As to `COC(=O)[C@@H]1CCCN1C(=O)[C@@H](O)[C@H](N)CC(C)C`, the outcome in experiment [1], in experiment [5], in [7], in [8], in experiment [10] and in [11] was inactive. For the same compound, the result in experiment [12] and in experiment [16] was inactive. Besides, the result in experiment [2], in [9], in [13], in experiment [14], in experiment [15] and in experiment [17] was Active. Moreover, the Activity in experiment [3] was 42%. The IC50 in experiment [4] came to 2.2 µM. Besides, the inhibition in experiment [6] was found to be 48%.

Take `COC(=O)[C@H](CC(C)C)NC(=O)[C@@H]1CCCN1C(=O)[C@@H](O)[C@H](N)CC(C)C`: the outcome in [1], in experiment [5], in [7], in [8], in experiment [10] and in experiment [11] was inactive. The outcome in experiment [12] and in experiment [16] was inactive. Moreover, the outcome in [2], in [9], in experiment [13], in experiment [14], in experiment [15] and in [17] was Active. Besides, the Activity in experiment [3] is 37%. The IC50 in experiment [4] was 0.27 µM. Further, the inhibition in experiment [6] turned out to be 60%.

A word on the IC50: it is the point on the concentration scale where inhibition reaches its midpoint. The inhibition is the relative decrease from the control value, in per cent.
